Each structure is given as a SMILES string. Activity calls are given as the source filed them.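 How the source made its calls: active means compounds whose fitted caspase activation midpoint falls no more than tenfold above the top tested dose; inconclusive means flat fit with activity between 30 and 70 percent, or failed fit; inactive means the rest.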 A value given as a limit tells only on which side of the number the result lay.

The assay deals with MEF Flag-A1-IRES-BIM, caspase-Glo luminescence, 3 h. Briefly: caspase activation in A1/BIM-primed MEFs, dose response, A1 (Bcl2A1) inhibitor project, cell-based, alternate construct, luminescence (AID 449757). The method in brief:
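System: Flag-A1-IRES-BIM-primed MEF cells; Doses: 100 nL compound added per well by pin transfer; Times: 3 h at 37 °C, then 1 h detection at room temperature; Measured by: luminescent caspase activity measurement with CaspaseGlo reagent.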
Usually AC50 stands for the concentration at which the activity in the assay is half-maximal. As for `COc1ccc(-c2ccc3c(c2)S(=O)(=O)c2cccc(C(=O)NC[C@@H]4CCCO4)c2C3=O)cc1OC`, the AC50 is > 35 µM (inactive).
With `Cc1cc(C)cc(NC(=O)/C(C#N)=C/c2cn(CC(=O)NCc3ccco3)c3ccccc23)c1`, the AC50 was 8.5 µM.
Regarding `CCN(C(=O)CCN1C(=O)c2ccccc2S1(=O)=O)c1ccccc1`, the AC50 is > 35 µM (inactive).
Regarding `Cc1ccc2nc(N(CCCN(C)C)C(=O)c3ccc(S(=O)(=O)N4CCc5ccccc5C4)cc3)sc2c1`, the AC50 is > 35 µM (inactive).
For `COc1cc(SC#N)ccc1N=Cc1c(C)[nH]n(-c2ccc(C)cc2)c1=O`, the AC50 is 25.3 µM.
Regarding `COc1cc(/C=C/[N+](=O)[O-])ccc1OC(=O)c1cccnc1`, the AC50 is 9.63 µM.
Turning to `Cc1ccc(C=C2C(Cl)=C(Cl)C(Cl)=C2Cl)cc1`, the AC50 was 4.67 µM.
For `O=[N+]([O-])/C=C/c1cn(Cc2ccc(Cl)cc2)c2ccccc12`, the AC50 was 15.9 µM.
As to `CCOC(=O)c1ccc(-c2ccc(/C=N/NC(=O)CN(c3cccc(C)c3)S(C)(=O)=O)o2)cc1`, the AC50 is 36.2 µM.
As for `Cc1ccc(C(=O)/C=C\C(=O)c2ccc(C)cc2)cc1`, the half-maximal activity concentration (AC50) is 36.7 µM.
In the case of `O=C1/C(=C\c2c(NCCOCCO)nc3ccccn3c2=O)SC(=S)N1Cc1ccco1`, the AC50 was > 35 µM (inactive).
As for `COc1ccc(-c2c(C#N)c(N)nc(Sc3ccc(Cl)cc3)c2C#N)cc1`, the figure is > 35 µM (inactive); as for `CC(=O)OC(C)(C)/C=C/C(=O)[C@](C)(O)C1[C@H](O)C[C@@]2(C)C3CC=C4C(C[C@H](O)C(=O)C4(C)C)[C@]3(C)C(=O)C[C@]12C` (stereo partly drawn), > 35 µM (inactive); as for `O=C1/C(=C/c2ccc(N3CCOCC3)o2)SC(=Nc2ccccc2)N1CCc1c[nH]c2ccccc12`, > 35 µM (inactive).
For the compound `O=c1c(Cl)c(Cl)cnn1Cc1ccccc1Cl`, the AC50 was > 35 µM (inactive).
Turning to `Cc1cc(NC(=O)CSc2nc3cc(Cl)ccc3c(=O)n2Cc2ccco2)no1`, the AC50 was > 35 µM (inactive).
`COc1ccc(NC(=O)C(=O)N/N=C\c2ccc(CNC(=O)C(=O)Nc3ccc(C)c(C)c3)o2)c(OC)c1`: the AC50 is 26.1 µM.
As for `Cc1ccc2c(c1)c(C1=c3ccccc3=NC1=O)c(O)n2C`, the AC50 is > 35 µM (inactive).
As for `Cc1ccc(C(=O)COC(=O)c2ccc3c(c2)C(=O)N(c2cccc4ncccc24)C3=O)cc1`, the figure is 36.1 µM; as for `CCOc1cc(/C=C\[N+](=O)[O-])ccc1OCC(=O)Nc1ccccc1C`, 6.53 µM.
On to `COc1ccc(-c2nc(NC(=O)c3n[nH]c(=O)c4ccccc34)sc2C)cc1`, for which the AC50 was > 35 µM (inactive).
In the case of `CCOCCCNC(=O)c1ccc2c(c1)N=C(CC)c1cc(Br)ccc1S2`, the AC50 is > 35 µM (inactive).
In the case of `COc1ccc2c(c1)CCc1c(C(=O)Nc3cc(C)n(Cc4ccc(Cl)cc4)n3)noc1-2`, the AC50 is 21.9 µM.
`Cc1ccc(C#N)c(SCC(=O)Nc2nccs2)n1`: the AC50 is > 35 µM (inactive).
For the compound `O=C(Oc1cccc(/C=N/Nc2nc(Nc3ccccc3)nc(N3CCOCC3)n2)c1)c1ccco1`, the AC50 was > 35 µM (inactive).
In the case of `Cc1cc(C)cc(Cn2ncc(Cl)c(Cl)c2=O)c1`, the AC50 is > 35 µM (inactive).
The value for `O=C(NCc1ccccc1Br)c1cccc2c1C(=O)c1ccc(-c3ccc(OC(F)(F)F)cc3)cc1S2(=O)=O` was > 35 µM (inactive).
Take `CC(=O)Nc1ccc(NC(=O)C(C)OC(=O)/C=C/c2cn(-c3ccccc3)nc2-c2cccnc2)cc1` (stereo not drawn): the AC50 is 27.5 µM.
For the compound `COc1ccc(C2Nc3ccc4ccccc4c3-c3c2c(=O)oc2ccccc32)cc1` (stereo not drawn), the AC50 is 14.9 µM.
The value for `COc1ccc(C(=O)/C=C/C(=O)N(CC(=O)NC2CCCCC2)Cc2cccs2)c(O)c1` was 24.5 µM; that for `COc1cc2c(-c3ccccc3)c(C)oc2cc1/C=N/NC(N)=S` was > 35 µM (inactive).
Turning to `O=C(Nc1ccc([N+](=O)[O-])cc1)C(Cc1ccccc1)N1C(=O)c2cccc3cccc(c23)C1=O` (stereo not drawn), the AC50 was > 35 µM (inactive).
As for `CC(=O)[C@]1(O)Cc2c(O)c3c(c(O)c2[C@@H](O[C@H]2C[C@H](N)[C@H](O)[C@H](C)O2)C1)C(=O)c1ccccc1C3=O`, the figure is > 35 µM (inactive); as for `COC(=O)c1ccc2c(=O)n(Cc3ccc4c(c3)OCO4)c(=S)[nH]c2c1`, > 35 µM (inactive).
`O=C(N/C=N/OCc1ccc(Cl)cc1Cl)NOCc1ncc(C(F)(F)F)cc1Cl`: the AC50 is > 35 µM (inactive).
On to `CCC(Sc1nc2cc3c(cc2c(=O)n1Cc1ccco1)OCO3)C(=O)Nc1cccc(OC)c1` (stereo not drawn), for which the AC50 is > 35 µM (inactive).
Regarding `O=C(Nc1ccc([N+](=O)[O-])cc1)c1nc[nH]c1C(=O)NC1CCCCC1`, the AC50 is > 35 µM (inactive).
Consider `CN(c1ccccc1)c1ccc(/C=C/[N+](=O)[O-])cc1`, for which the concentration at half-maximal activity (AC50) was 10.2 µM.
In the case of `COc1cc(NC(=O)c2cccs2)ccc1NC(=O)c1cc2ccccc2o1`, the AC50 is > 35 µM (inactive).
On to `Nc1nc(F)nc2c1ncn2[C@@H]1O[C@H](CO)[C@@H](O)[C@H]1O`, for which the AC50 was > 35 µM (inactive).
As for `CCc1ccc(Nc2n[n+](-c3ccccc3)c(/C=C/c3ccccc3)s2)cc1`, the figure is 10.3 µM; as for `Cc1nn(Cc2ccc(Cl)cc2Cl)c(C)c1NC(=O)Cn1nc([N+](=O)[O-])c(Cl)c1C`, > 35 µM (inactive); as for `C#CC(=O)N(c1cc(OC)ccc1OC)C(C(=O)NC1CCCC1)c1cccs1` (stereo not drawn), > 35 µM (inactive).
With `O=C(NC1CCCCC1)C(c1ccc(F)cc1)N(CCc1ccccc1)C(=O)CN1C(=O)c2ccccc2S1(=O)=O` (stereo not drawn), the AC50 was 7.6 µM.
As for `COC(=O)c1ccc2c(c1)C(C)(C)C(/C=C/c1ccccc1O)=[N+]2C`, the figure is 11.3 µM; as for `CCCCC1CCC(C(=O)N(CC(C)C)c2c(N)n(Cc3ccccc3)c(=O)[nH]c2=O)CC1` (stereo not drawn), 8.13 µM; as for `COc1ccc(-c2oc(=O)c3cc(OC)c(OC)cc3c2/C=C/c2cccc([N+](=O)[O-])c2)cc1`, > 35 µM (inactive).
The value for `CC(=O)OC(C)(C)/C=C/C(=O)C(C)(O)C1[C@H](O)C[C@@]2(C)C3CC=C4C(CC[C@@H](O)C4(C)C)[C@]3(CO)C(=O)C[C@]12C` (stereo partly drawn) was > 35 µM (inactive).
As for `COc1cc(/C=C(/C#N)c2nc3ccccc3[nH]2)ccc1OCC(=O)Nc1ccccc1C(C)C`, the figure is 16.1 µM; as for `CCOc1cc(/C=C2/C(=N)N3C=CSC3=NC2=O)ccc1OCCCOc1ccccc1C`, 35.4 µM; as for `O=C(CN(c1ccc(Br)cc1)S(=O)(=O)c1ccc(Cl)c([N+](=O)[O-])c1)NCCc1ccccc1`, > 35 µM (inactive).
For `COc1ccc(Oc2cc(NC(=O)c3nn(C)cc3[N+](=O)[O-])cc([N+](=O)[O-])c2)cc1`, the AC50 was 21.3 µM.
As for `CCS(=O)(=O)c1ncc(Cl)c(C(=O)Nc2ccc(S(=O)(=O)N3CCC(C)CC3)cc2)n1`, the AC50 is > 35 µM (inactive).
As for `CCOC(=O)c1c(C)oc2c1c(CN1CCN(C(=O)OCC)CC1)c(O)c1ccccc12`, the AC50 is 7.15 µM.
With `CCCCCCCC/C=C\CCCCCCCC(=O)NCCc1ccc(O)c(O)c1`, the AC50 was 11.6 µM.
As for `Cc1ccc(S(=O)(=O)c2nnn3c2nc(Nc2cccc(C)c2)c2ccccc23)cc1`, the figure is > 35 µM (inactive); as for `COc1ccc(NC(=O)CSc2nc3ccc(Nc4nc(N5CCOCC5)nc(N5CCOCC5)n4)cc3s2)cc1`, > 35 µM (inactive).
As to `CN1C2CCC1/C(=C/c1ccccn1)C(=O)/C2=C\c1ccccn1`, the AC50 is > 35 µM (inactive).
The value for `Cc1ccc(Sc2c([N+](=O)[O-])c(=O)n(C)c3ccccc23)cc1` was > 35 µM (inactive); that for `CN(C)C/C=C(\c1ccc(Br)cc1)c1cccnc1` was > 35 µM (inactive); that for `COCc1cc(C)nc(SCC(=O)Nc2nc(C)cs2)c1C#N` was > 35 µM (inactive).
As for `COc1cc2cnc(-c3ccccc3)c(-c3cccc(C(F)(F)F)c3)c2cc1OC`, the figure is > 35 µM (inactive); as for `COc1ccc(S(=O)(=O)N2CC(O)CC2C(=O)OCC(=O)Nc2ccc(Cl)cn2)cc1` (stereo not drawn), > 35 µM (inactive).
Take `CCOc1ccc(-n2c(SCC(=O)Nc3ccc(Br)cc3)nc3n[nH]c(C)c3c2=N)cc1`: the AC50 was 31 µM.
Consider `COc1ccc(-c2ccc3c(c2)S(=O)(=O)c2cccc(C(=O)NCCOc4ccccc4)c2C3=O)cc1OC`, for which the AC50 is > 35 µM (inactive).
Turning to `CC(C)CCN(C(=O)Cc1ccc(Cl)c(Cl)c1)c1c(N)n(Cc2ccccc2)c(=O)[nH]c1=O`, the AC50 is 16.9 µM.
The value for `COc1ccccc1-c1cc(C(F)(F)F)nc(S(=O)(=O)CCCC(=O)N2CCOCC2)n1` was 8.31 µM.
Take `COC(=O)[C@@]1(C)CC[C@]2(C)CC[C@@]3(C)C(=CC(=O)C4[C@@]5(C)CC[C@H](O)C(C)(C)[C@@H]5CC[C@]43C)[C@H]2C1` (stereo partly drawn): the AC50 was > 35 µM (inactive).
As to `COc1cc(-c2cc(-c3ccccc3)nc(SCC(=O)Nc3nccs3)c2C#N)cc(OC)c1OC`, the AC50 was > 35 µM (inactive).
On to `COc1ccccc1C(=O)Nc1ccnn1C1CCN(Cc2cn(C)c3ccccc23)CC1`, for which the AC50 is > 35 µM (inactive).
As to `CCOC(=O)C(C(=O)OCC)c1cc(Br)c2noc3c2c1C(=O)c1ccccc1-3`, the AC50 is 14.8 µM.
For the compound `COc1ccc(OC)c(NC(=O)c2cc(-c3cc(C)ccc3O)n[nH]2)c1`, the AC50 was > 35 µM (inactive).
On to `Oc1ccc(/C=N/N2CCN(C3c4ccccc4-c4ccccc43)CC2)cc1O`, for which the AC50 is 24 µM.
The value for `Cc1cc(=O)[nH]c(SCC(=O)Nc2ccc(Br)cc2)c1C#N` was > 35 µM (inactive); that for `CCOC(=O)/C=c1\s/c(=C\c2ccc(C(=O)OC)cc2)c(=O)n1CC(=O)Nc1ccccc1` was > 35 µM (inactive); that for `COc1ccccc1-c1cn[nH]c1-c1ccc(OCc2ccccc2)cc1O` was > 35 µM (inactive).
Turning to `CC(C)(C)[C@H](N)C(=O)N[C@H]1CCC2C3CC=C4C[C@@H](O)CC[C@]4(C)C3CC[C@@]21C` (stereo partly drawn), the AC50 was > 35 µM (inactive).
Take `Cc1ccc(S(=O)(=O)N(C)Cc2ccc(C(=O)N/N=C/c3ccc(OC(F)F)cc3)cc2)cc1`: the AC50 is > 35 µM (inactive).
